Screening data: PubChem BioAssay, several laboratories
Hits are enriched below; roughly 3% of the tested compounds scored in any of these assays.
MEKK2 mut-MEK5 = signal of MEK5 binding to mutant human MEKK2 PB1 domain. percent response, % at 10 µM. bead flow cytometry, Alexa488-MEK5 binding to MEKK2 mutant. 290,000 compounds, 0.35% hits; in the data active = percent response above about 24%, passing the limit was not always enough
MEKK3 PB1 HTS = modulators (inhibitors or enhancers) of MEK5 binding to human MEKK3 PB1 domain | AID 1529 | bead-based flow cytometry, Alexa488-MEK5 binding to MEKK3; actives lie on both sides; 0 = blocked by unlabeled MEK5, 100 = vehicle | binding response (% of control), % at 10 µM | Q99759 | 290,000 compounds, 1.4% hits;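 active = binding response more than 3 SD above or below the average of its plate-row segment, actives on both sides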;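 note: Alexa488 bead fluorescence after subtracting the streptavidin-only scavenger bead signal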
Apaf-1 inh = blocks human Apaf-1 apoptosome activity; O14727; 330,000 compounds, 0.71% hits; AID 489030; reconstituted apoptosome caspase-3 activity, DEVD-Rh110 fluorescence; inhibition, % at 20 µM; active = inhibition of at least 40% at 20 µM;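 note: plate controls were DMSO wells for no effect and DEVD-CHO caspase inhibitor wells for full effect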
Target sequence (O14727 whole entry, looked up): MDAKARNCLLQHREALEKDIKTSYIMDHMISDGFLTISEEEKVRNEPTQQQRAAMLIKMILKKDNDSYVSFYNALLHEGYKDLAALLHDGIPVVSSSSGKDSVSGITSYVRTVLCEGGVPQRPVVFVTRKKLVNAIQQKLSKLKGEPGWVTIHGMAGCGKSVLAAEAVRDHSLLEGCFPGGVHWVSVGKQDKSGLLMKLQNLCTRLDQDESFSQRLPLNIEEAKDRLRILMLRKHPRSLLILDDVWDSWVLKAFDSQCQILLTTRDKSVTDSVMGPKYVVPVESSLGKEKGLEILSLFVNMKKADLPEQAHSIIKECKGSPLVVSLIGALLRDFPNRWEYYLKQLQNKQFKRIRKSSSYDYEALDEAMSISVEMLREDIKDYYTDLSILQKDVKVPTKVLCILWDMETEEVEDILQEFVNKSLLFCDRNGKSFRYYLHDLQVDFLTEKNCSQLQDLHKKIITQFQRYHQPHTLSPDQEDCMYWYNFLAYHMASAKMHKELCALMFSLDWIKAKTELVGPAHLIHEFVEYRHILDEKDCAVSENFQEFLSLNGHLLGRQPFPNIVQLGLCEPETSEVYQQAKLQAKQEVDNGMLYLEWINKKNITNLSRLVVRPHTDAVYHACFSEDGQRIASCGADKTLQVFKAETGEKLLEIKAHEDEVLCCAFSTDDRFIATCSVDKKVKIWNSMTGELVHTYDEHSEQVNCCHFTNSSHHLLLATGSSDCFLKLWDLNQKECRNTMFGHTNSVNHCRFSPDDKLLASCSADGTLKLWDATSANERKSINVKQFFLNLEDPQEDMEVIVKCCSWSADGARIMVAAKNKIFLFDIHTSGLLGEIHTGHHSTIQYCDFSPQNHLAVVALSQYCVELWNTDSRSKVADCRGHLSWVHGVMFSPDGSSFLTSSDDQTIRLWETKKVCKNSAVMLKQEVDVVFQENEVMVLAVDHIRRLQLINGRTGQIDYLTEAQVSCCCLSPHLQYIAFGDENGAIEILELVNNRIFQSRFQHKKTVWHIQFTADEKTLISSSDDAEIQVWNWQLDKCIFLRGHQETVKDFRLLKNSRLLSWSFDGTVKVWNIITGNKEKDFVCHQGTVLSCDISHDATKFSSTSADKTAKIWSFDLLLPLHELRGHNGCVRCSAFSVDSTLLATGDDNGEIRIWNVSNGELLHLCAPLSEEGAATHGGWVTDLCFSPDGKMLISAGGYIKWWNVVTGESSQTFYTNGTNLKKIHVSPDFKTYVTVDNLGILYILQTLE
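Assay system – apoptosome proteins · Medium – Hepes buffer, pH 7.5 · Also added – cytochrome c with DEVD-Rh110 · Timing – 30 min compound preincubation, 50 min activation, room temperature · Detection – Rh110 fluorescence, excitation 480 nm, emission 540 nm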
UBC13 polyUb = blocks human UBC13 polyubiquitin chain formation; TR-FRET; inhibition, % at 20 µM; 330,000 compounds, 0.47% hits; P61088; in the data active = inhibition above about 45%, passing the limit was not always enough
MEKK2wt PB1 HTS = raises or lowers MEK5 binding to wildtype human MEKK2 PB1 domain; Q9Y2U5; bead flow cytometry, Alexa488-MEK5 binding to MEKK2 WT; actives lie on both sides; binding response (% of control), % at 10 µM; 290,000 compounds, 1.1% hits; in the data active = binding response below about 67% or above about 130%
UCH37 inh = blocks the human deubiquitinase UCH37 | purified proteasome/UCH37, Ub-AMC cleavage fluorescence | inhibition, % (no concentration beside the values) | 330,000 compounds, 0.33% hits | AID 588478;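 active = mean inhibition over replicate wells above about 20%, limit read from the data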;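 note: 0% = compound-free wells with enzyme and 100% = wells lacking proteasome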
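assay system = human UCH37 enzyme supplied as purified proteasome complex | amount = proteasome at 0.15 nM in the dispensed enzyme solution | schedule = 30 min compound-proteasome preincubation then 25 min substrate reaction, room temperature | measured by = fluorescence, ex 355 nm, em 460 nm | benchmarks = no-proteasome wells (full inhibition) and compound-free wells (no inhibition)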
* = called active by the depositor; [ ] = another dose, or the depositor's remark.

How did O=C(COC(=O)/C=C/c1ccccc1)NC1CCCC1 do in these assays?
Apaf-1 inh: 3.5; UBC13 polyUb: -4.4; UCH37 inh: 1.0

How did CCN(CC)S(=O)(=O)c1ccc(O)c(NC(=O)c2cc(-c3cc(OC)c(OC)c(OC)c3)nc3ccccc23)c1 do in these assays?
MEKK2 mut-MEK5: -1.0; MEKK3 PB1 HTS: 104.0; Apaf-1 inh: 29.5; UBC13 polyUb: -16.9; MEKK2wt PB1 HTS: 97.0; UCH37 inh: -33.4

How did O=C(CNC(=O)/C(=C\c1ccc(F)cc1)NC(=O)c1ccccc1)OCc1ccccc1 do in these assays?
MEKK2 mut-MEK5: 2.0; MEKK3 PB1 HTS: 99.0; Apaf-1 inh: 9.7; UBC13 polyUb: -3.1; MEKK2wt PB1 HTS: 94.0; UCH37 inh: 27.5*

Results for CSc1cc(C)n(-c2ccccc2)c(=S)c1C(C)=O ?
MEKK2 mut-MEK5: 14.0; MEKK3 PB1 HTS: 103.0; Apaf-1 inh: -7.5; UBC13 polyUb: -4.2; MEKK2wt PB1 HTS: 107.0; UCH37 inh: 7.4

Results for Cc1ccccc1NC(=O)c1cc[n+]([O-])cc1 ?
MEKK2 mut-MEK5: 18.0; MEKK3 PB1 HTS: 104.0; Apaf-1 inh: -4.2; UBC13 polyUb: -3.0; MEKK2wt PB1 HTS: 169.0*; UCH37 inh: 0.7

Results for CCOC(=O)CC1OC(=O)c2cc3c(cc21)C(=O)OC3CC(=O)OCC (centres undefined) ?
MEKK2 mut-MEK5: 5.0; MEKK3 PB1 HTS: 103.0; Apaf-1 inh: -4.2; UBC13 polyUb: 3.9; MEKK2wt PB1 HTS: 102.0; UCH37 inh: 3.8

What do the screens show for `OC(Cc1ccncc1)(c1ccccc1)c1ccccc1`?
Apaf-1 inh: -4.5; UBC13 polyUb: 6.8; UCH37 inh: 24.7*

How did O=C(CSc1nnc(-c2ccccc2)o1)n1c2c(c3ccccc31)CCCC2 do in these assays?
MEKK2 mut-MEK5: 2.0; MEKK3 PB1 HTS: 99.0; MEKK2wt PB1 HTS: 95.0; UCH37 inh: 2.4

Results for Cc1c(Cl)cnc(NC(=O)COC(=O)CCS(=O)(=O)c2ccccc2)c1Cl ?
MEKK2 mut-MEK5: 2.0; MEKK3 PB1 HTS: 104.0; Apaf-1 inh: 12.4; UBC13 polyUb: -1.2; MEKK2wt PB1 HTS: 102.0; UCH37 inh: -25.2

Results for CC(=O)Nc1ccc(S(=O)(=O)N2CCC(C(=O)NCCc3ccc(Cl)cc3)CC2)cc1 ?
MEKK2 mut-MEK5: 6.0; MEKK3 PB1 HTS: 107.0; Apaf-1 inh: 4.6; UBC13 polyUb: 7.4; MEKK2wt PB1 HTS: 110.0; UCH37 inh: 2.6

Results for Cc1onc(-c2c(Cl)cccc2Cl)c1C(=O)N1CCN(c2ccccc2F)CC1 ?
MEKK2 mut-MEK5: 4.0; MEKK3 PB1 HTS: 104.0; Apaf-1 inh: 1.2; UBC13 polyUb: 4.5; MEKK2wt PB1 HTS: 104.0; UCH37 inh: 2.0

Results for O=c1cc(N2CCCCCC2)[nH]c(=O)n1-c1ccc(Cl)cc1 ?
MEKK2 mut-MEK5: 14.0; MEKK3 PB1 HTS: 116.0; Apaf-1 inh: 11.4; UBC13 polyUb: -6.2; MEKK2wt PB1 HTS: 101.0; UCH37 inh: 1.2

How did CC(C)N1CCc2c(sc(NC(=O)c3ccc4ccccc4c3)c2C(N)=O)C1 do in these assays?
MEKK2 mut-MEK5: 14.0; MEKK3 PB1 HTS: 103.0; Apaf-1 inh: 12.5; UBC13 polyUb: 22.6; MEKK2wt PB1 HTS: 134.0*; UCH37 inh: -18.7

What do the screens show for `COc1cc(OC)c(C2CC(=O)N3CN(c4ccccc4C)CSC3=C2C#N)cc1OC` (centres undefined)?
MEKK2 mut-MEK5: 0.0; MEKK3 PB1 HTS: 102.0; Apaf-1 inh: 66.2*; UBC13 polyUb: -30.3; MEKK2wt PB1 HTS: 90.0

Results for Cc1nn(-c2ccccc2)c(Cl)c1C=NNc1ccc(S(=O)(=O)Nc2ccccc2C(=O)O)cc1[N+](=O)[O-] ?
UCH37 inh: 23.2*

How did CCOC(=O)N1CCN(S(=O)(=O)c2ccc(C(=O)N(CCN(C)C)c3nc4c(C)cccc4s3)cc2)CC1 do in these assays?
MEKK2 mut-MEK5: 11.0; MEKK3 PB1 HTS: 99.0; Apaf-1 inh: 7.4; UBC13 polyUb: 11.0; MEKK2wt PB1 HTS: 114.0; UCH37 inh: 5.1
